The structures appear in SMILES notation.

We go through 72 compounds from ChEMBL document CHEMBL4513216, “Probing the Open Global Health Chemical Diversity Library for Multistage-Active Starting Points for Next-Generation Antimalarials” (ACS Infect Dis, 2020).

The data set can be described thus: Toxicity liver stage against HepG2, at 10uM. The data set is classed as cell-based. On the set-up: test concentration 10 uM, cell line HepG2-A16-CD81EGFP. To be noted: human, HepG2-A16-CD81EGFP cells; read-out: INHIBITION
In short, it runs like this: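 Uninfected HepG2-A16-CD81EGFP cells, 3 × 10^3 per well, 1536-well, plated on prespotted compound at 10 μM final, parasite-free screening media added to match infected plates; puromycin 10 μM positive, DMSO 0.5% negative; run in parallel with 48 h PbLuc assay at 37 °C, 5% CO2; viability by CellTiter-Glo luminescence, normalized to controls.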
With `Cn1ncc2c(=O)[nH]c(CN3CCc4sccc4C3)nc21`, the cytotoxicity at 10 µM was -19%.

`CCCNc1ncc(CN2CCOC(Cc3cccc(F)c3)C2)cn1` (configuration not stated): the cytotoxicity at 10 µM is -8.65%.

`Cc1cccc(C)c1OCCNC(=O)C[S+]([O-])C1CCCC1` (configuration not stated): the cytotoxicity at 10 µM is -136%.

`CC(C)N(C)Cc1cnc2n1CCN(Cc1ccco1)C2`: the cytotoxicity at 10 µM amounted to 2.22%.

Regarding `Cc1ncccc1OC1(C(=O)NCCNc2ccccc2)CCNCC1`, the cytotoxicity at 10 µM is -12.4%.

For the compound `COc1cc(CNCCc2cc(F)cc3c2OCOC3)cc(OC)c1`, the cytotoxicity at 10 µM was -1.51%.

Consider `Cc1cnc(C(=O)N2CCC3(CC2)C(=O)NCCN3CC(C)C)cn1`, for which the cytotoxicity at 10 µM turned out to be 8.52%.

Take `CCn1ccnc1CN(C)Cc1nc(Cc2cccc(F)c2)no1`: the cytotoxicity at 10 µM is -4.44%.

Consider `CC(C(=O)N1CCCN(Cc2ccc(C#N)cc2)CC1)n1cncn1` (configuration not stated), for which the cytotoxicity at 10 µM amounted to 2.6%.

Regarding `CNC(=O)NCC1CCC2(CCN(C(=O)c3ccccc3)CC2)CO1` (configuration not stated), the cytotoxicity at 10 µM was -97.2%.

For the compound `Cc1cnn(Cc2cc(F)ccc2F)c1NC(=O)NC1CC1`, the cytotoxicity at 10 µM was determined as 16.9%.

Consider `Cc1ccc(N2CC[C@H]3CN(C(=O)c4ccn(C)n4)C[C@H]3C2)nn1`, for which the cytotoxicity at 10 µM is -102%.

Take `CNS(=O)(=O)c1cccc(CNc2ncccn2)c1`: the cytotoxicity at 10 µM was -9.7%.

`CN(C)c1ccccc1C(=O)N1C[C@@H](CN2CCOCC2)[C@@H](CO)C1`: the cytotoxicity at 10 µM was -4.09%.

On to `COC(=O)c1cc(NCC(=O)NC(N)=O)cc(C(F)(F)F)c1`, for which the cytotoxicity at 10 µM was -1.06%.

For the compound `CNc1cnc(CC2COCCN(CCOc3ccccc3)C2)cn1` (configuration not stated), the cytotoxicity at 10 µM was -0.257%.

In the case of `Cc1ccc(N2CCO[C@H]3[C@H](OCC(=O)N4CCCC4)CC[C@@H]32)cc1`, the cytotoxicity at 10 µM was -1.03%.

For the compound `O=C(C1CCCC1)N1CCCC([C@@H]2C[C@H](C(F)F)n3ncnc3N2)C1` (some centres not stated), the cytotoxicity at 10 µM is 4.54%.

For `O=S(=O)(Cc1ccc(F)cc1)NCc1nnc2n1CCC2`, the cytotoxicity at 10 µM turned out to be 3.82%.

Regarding `N[C@H]1CN(C(=O)Cc2ccc(CO)cc2)C[C@@H]1C1CC1`, the cytotoxicity at 10 µM is -5.68%.

Regarding `Cn1c(CN2CCOC(Cn3cncn3)C2)nc2ccccc21` (configuration not stated), the cytotoxicity at 10 µM is -4.76%.

Consider `O=C(Nc1ccccc1)c1cccc(S(=O)(=O)NC[C@@H]2C[C@H](F)CN2)c1`, for which the cytotoxicity at 10 µM came out at 2.83%.

In the case of `Cc1cc(CN2CCN(c3ccnc(-c4ccccc4)n3)CC2)no1`, the cytotoxicity at 10 µM was -8.92%.

Consider `C=C(C)CN1CCC(NC(=O)NCCc2ccccc2OC)CC1`, for which the cytotoxicity at 10 µM was 14.2%.

Regarding `CSCc1cccc(S(=O)(=O)NCCO)c1`, the cytotoxicity at 10 µM is -0.138%.

In the case of `c1ccc(-c2cc(CNCCCN3CCCCC3)c3nnnn3c2)cc1`, the cytotoxicity at 10 µM was -30.6%.

Regarding `Cc1nc(C)n(Cc2cccc(NC3CCN(C)C3=O)c2)n1` (configuration not stated), the cytotoxicity at 10 µM was -0.519%.

With `CSC1=Nc2c(cnn2-c2ccccc2)C2=NCCCN12`, the cytotoxicity at 10 µM came out at 8.85%.

As to `NCc1cnn(-c2ccccc2C(=O)N2CCCC(C(N)=O)C2)c1` (configuration not stated), the cytotoxicity at 10 µM turned out to be 1.2%.

On to `COCCN1C(=O)CCC12CCC(NCc1cccnc1OC)CC2` (configuration not stated), for which the cytotoxicity at 10 µM amounted to 8.64%.

Regarding `COc1ncccc1CNC(=O)c1cnccn1`, the cytotoxicity at 10 µM was -8.77%.

As for `CN(C)C(=O)Cn1c2c(ccc1=O)CC(NCc1cccnc1)CC2` (configuration not stated), the cytotoxicity at 10 µM was determined as 18%.

`CCC(CC)C(=O)N(C)CC(=O)Nc1ccc(Br)cn1`: the cytotoxicity at 10 µM is -11.2%.

With `CCOc1ccc(C(=O)CCC(=O)NCCc2nncn2CC)cc1C`, the cytotoxicity at 10 µM was -10.7%.

As for `CC(C)N1CCCC2(CCN(Cc3nncn3C(C)C)C2)C1=O` (configuration not stated), the cytotoxicity at 10 µM was -108%.

Consider `CC(C)CC(CCO)CNC(=O)N1CCCC1(C)C` (configuration not stated), for which the cytotoxicity at 10 µM is -12.7%.

On to `COc1c(CNCc2ccc(CN(C)C)cc2)c(C(C)C)nn1C`, for which the cytotoxicity at 10 µM was -11.2%.

As for `Cc1ccc(C2CN(C(=O)c3ccn(C)c(=O)c3)CCO2)nc1` (configuration not stated), the cytotoxicity at 10 µM is -17%.

For the compound `Cc1nc(CCCNC(=O)C2CC(=O)N(C3CC3)C2)sc1C` (configuration not stated), the cytotoxicity at 10 µM is -12.9%.

Regarding `CCCOCCN1CCN(c2ncnc3[nH]ccc23)CC1`, the cytotoxicity at 10 µM was -6.67%.

With `CCOCc1nc(CSc2ccncc2)n(C2CCN(C)CC2)n1`, the cytotoxicity at 10 µM was -1.45%.

As for `CCn1ccc(CN(C)C(=O)CSc2nnc(N)s2)n1`, the cytotoxicity at 10 µM worked out at 3.45%.

In the case of `COc1ccccc1-n1c(C)cc(CNC(=O)NC(C)C)c1C`, the cytotoxicity at 10 µM turned out to be 3.49%.

As to `CN1CCC(Cc2noc(-c3cn(Cc4ccc(F)cc4)nn3)n2)CC1`, the cytotoxicity at 10 µM is -4.18%.

For `CCN(CC)C(=O)N1CCN(C(=O)C2CCCc3[nH]ncc32)CC1` (configuration not stated), the cytotoxicity at 10 µM is -2.3%.

For the compound `CCS(=O)(=O)CC(=O)Nc1cccc2c1CN(CC(C)C)C2`, the cytotoxicity at 10 µM turned out to be 2.25%.

With `Cc1ncsc1C(=O)NCc1cccnc1N(C)CCc1ccccn1`, the cytotoxicity at 10 µM was -14.5%.

As to `CC1COc2ccccc2N1C(=O)CCc1cscn1` (configuration not stated), the cytotoxicity at 10 µM turned out to be 1.88%.

On to `CC(C)c1n[nH]c(C2CN(C(=O)CCCn3cccn3)CCO2)n1` (configuration not stated), for which the cytotoxicity at 10 µM is -7.85%.

With `Cc1nc(C)n(CC2CCCN(Cc3nc(C4CC4)no3)C2)n1` (configuration not stated), the cytotoxicity at 10 µM is -7.76%.

`COc1cc(-n2cccc2)c(Cl)cc1C(=O)NS(C)(=O)=O`: the cytotoxicity at 10 µM is 0.872%.

Consider `Cc1cc(C)n(CCCN(C)C(=O)CN2CC3(CCNCC3)OC2=O)n1`, for which the cytotoxicity at 10 µM was 5.25%.

With `Cc1cc(NCc2cc(C)oc2C(F)(F)F)n2nc(C)cc2n1`, the cytotoxicity at 10 µM stood at 49.1%.

For `Cc1cc(C)n(Cc2cc(C(=O)N3CCCC3c3ccccn3)n[nH]2)n1` (configuration not stated), the cytotoxicity at 10 µM was determined as 0.739%.

In the case of `CC(NC(=O)C(C)(C)C#N)c1ccc(OCC2CC2)c(F)c1` (configuration not stated), the cytotoxicity at 10 µM is 2.31%.

Regarding `CCC(C)NC(=O)NCCCn1nc2ccccn2c1=O` (configuration not stated), the cytotoxicity at 10 µM is -8.08%.

As for `CS(=O)(=O)c1cncnc1C1CCCN(C(=O)Nc2ccccc2F)C1` (configuration not stated), the cytotoxicity at 10 µM is -0.675%.

As to `O=C(c1ccnnc1)N1C[C@@H](OCc2cccnc2)[C@H]2OCCC[C@H]21`, the cytotoxicity at 10 µM amounted to 5.03%.

Turning to `CCSc1ncc(CN2CCC(O)(CN3CCOCC3)C(C)(C)C2)cn1` (configuration not stated), the cytotoxicity at 10 µM amounted to 7.49%.

`NC(=O)c1ccc(CN2CCC(N3CCCCC3)CC2)cc1`: the cytotoxicity at 10 µM is -7.55%.

In the case of `Cc1nc(C)n(CC2CCCCN2CCCO)n1` (configuration not stated), the cytotoxicity at 10 µM was 4.37%.

On to `CN(C)CC(=O)N1CCc2sc(C(=O)NCC3CC3)cc21`, for which the cytotoxicity at 10 µM was determined as 1.68%.

For `CN1CCN(Cc2cn3c(n2)CNCC3)CC1`, the cytotoxicity at 10 µM is 7.85%.

In the case of `Cn1cc(CN2CCOC(CCNC(=O)c3ccsc3)C2)cn1` (configuration not stated), the cytotoxicity at 10 µM was 2.72%.

On to `NCCC(=O)Nc1ccc(-c2ccccc2)cc1`, for which the cytotoxicity at 10 µM is -1.81%.

For `C[C@@H]1CN(Cc2cc(C3CCCCC3)no2)CC[C@]1(C)O`, the cytotoxicity at 10 µM is -13.2%.

As for `O=S(=O)(c1ccccc1)N1CCC2(CCCN2Cc2cccnc2)C1` (configuration not stated), the cytotoxicity at 10 µM is -73.5%.

As for `CS(=O)(=O)Cc1noc(CN(Cc2ccco2)c2ccccc2)n1`, the cytotoxicity at 10 µM was -8.3%.

Regarding `Cn1cc(NCCOc2ccc(F)cc2)cn1`, the cytotoxicity at 10 µM is -1.51%.

For the compound `Cc1c(C(=O)NCC(C)C)nnn1-c1cccc2c1CCN(C)C2`, the cytotoxicity at 10 µM is -7.69%.

As to `CCC(C(=O)N(C)C)N1CCC(c2nccn2Cc2cscn2)CC1` (configuration not stated), the cytotoxicity at 10 µM came out at 2.86%.

With `O=C1N(Cc2cccnc2)CCC12CCCN(c1ncccn1)C2` (configuration not stated), the cytotoxicity at 10 µM is -10.9%.
